In the library only some 1.8% were active in any assay of this set; here they are far more common.
697 NFkB inh = inhibitors of PMA/ionomycin-induced NF-kB reporter, 697 cells, primary screen, B-cell NF-kB inhibitor project, cell-based, luminescence, uHTS; 697 B-cell NF-kB luciferase reporter, 16 h; inhibition, % at 4 µM; hit rate 0.33% among 330,000; AID 435022, 2010; in the data active = inhibition above about 35%
CHOP UPR activ = activators of apoptotic CHOP UPR arm, primary screen, cell-based, CHO-CHOP luciferase reporter, luminescence, uHTS; UPR activation; percent of tunicamycin response over DMSO baseline; activation, % at 10 µM; hit rate 0.34% among 330,000;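 active = at 10 µM dose, activation of 40% or more, normalized to positive control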;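 also: 100% = tunicamycin at 10 µg/mL and 0% = DMSO alone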
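Test system: CHO CHOP reporter cells. Input: 500 CHO-CHOP cells per well. Medium: F12 with 10% FBS. Technique: luciferase luminescence. Measure: percent activation relative to tunicamycin control. Dosing: 10 µM compound, 0.5% DMSO. Timing: 16-18 h cell attachment, then 6 h compound exposure, 37 °C.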
XBP1 UPR activ = activators of adaptive XBP1 UPR arm, primary screen, cell-based, CHO-XBP1 luciferase reporter, luminescence, uHTS. activation, % at 20 µM. hit rate 0.33% among 330,000. IRE1-XBP1 UPR activation; percent of tunicamycin response, DMSO as zero. AID 463104, 2010;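 active = versus positive control, 20 µM dose yields 30% or more activation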;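 also: 100% = tunicamycin at 10 µg/mL and 0% = DMSO only wells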
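Material: CHO cell line with stable XBP1 luciferase reporter; buffer or medium: F12 medium containing 10% fetal bovine serum; compound: single point, 20 µM final compound, 1% DMSO; incubation: 6 h treatment, 37 °C; measured by: glow luminescence from Steady-Glo reagent; evaluation: activation, % of tunicamycin; control set: tunicamycin high, DMSO low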
Jurkat NFkB inh = inhibitors of induced NF-kB luciferase reporter, primary screen, TCR NF-kB activation inhibitor project, cell-based, luminescence, uHTS. hit rate 0.53% among 330,000. inhibition, % at 4 µM. Jurkat, PMA/ionomycin-induced NF-kB luciferase reporter; in the data active = inhibition above about 50%
CRFBP-R2 block = antagonists of CRF-BP/CRF-R2 complex, primary screen, cell-based, HEK293, calcium dye fluorescence, uHTS. inhibition, % at 11.8 µM. hit rate 0.59% among 350,000. CRF-induced calcium fluorescence;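 active = inhibition of the ligand-induced calcium signal above about 50% at the single tested concentration, limit read from the data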
Jurkat NFkB conf = PMA/ionomycin-induced NF-kB reporter inhibitors, Jurkat retest, confirmation, T-cell NF-kB inhibitor project, cell-based, luminescence, single concentration; inhibition, % at 4 µM; Jurkat NF-kB luciferase, 16 h; shares compounds with Jurkat NFkB inh; AID 435020, 2010; hit rate 27% among 2,700;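 active = inhibition reaching about 45% at 4 µM in either replicate, limit read from the data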;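 also: plate controls were PMA/ionomycin stimulated DMSO wells for no effect and unstimulated DMSO wells for full effect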
697 NFkB conf = PMA/ionomycin-induced NF-kB reporter inhibitors, 697 retest, confirmation, B-cell NF-kB inhibitor project, cell-based, luminescence, single concentration | shares compounds with 697 NFkB inh | 697 B-cell NF-kB luciferase, 16 h | inhibition, % at 4 µM | hit rate 35% among 2,000 | AID 449746, 2010; in the data active = inhibition mostly above about 28%, no sharp cut-off; inactive = mostly below about 22%
Numbers without * were called inactive; i = inactive; / = no result shown.

SMILES | 697 NFkB inh | CHOP UPR activ | XBP1 UPR activ | Jurkat NFkB inh | CRFBP-R2 block | Jurkat NFkB conf | 697 NFkB conf
N#CC(c1cccc(Cl)c1)c1ccc2c(C(F)(F)F)cc(C(F)(F)F)nc2n1 (centres undefined) | 66* | 18 | 2 | 58* | 44 | 59* | 33*
CCOc1ccc2oc(C(=O)Nc3nccs3)c(C)c2c1 | -258 | 10 | 1 | -173 | -2 | -113 | -207
C=C1C(=O)C=C2CN(C(=O)c3ccccc3)[C@@](Cc3ccc(F)cc3)(C(=O)OC)[C@@H]12 | i | -9 | -10 | 83* | -81 | 76* | -250
Cc1ccc(N(C(=O)c2csnn2)C(C(=O)NC2CCCCC2)c2ccccn2)cc1C (centres undefined) | 12 | 4 | 0 | -2 | 30 | / | /
C=C1C(=O)O[C@@H]2C[C@@H](C)[C@@H]3C=CC(=O)[C@@]3(C)[C@@H](OC(C)=O)[C@H]12 | 100* | -8 | -9 | 96* | 41 | 98* | 100*
COc1ccc(C(=O)NN/C(=N/S(=O)(=O)c2ccc(C)cc2)c2ccccc2)cc1 | -192 | 4 | 2 | -181 | 2 | -107 | /
Cn1nccc1C(=O)NC1CCCc2c1cnn2-c1ccc(C(C)(C)C)cc1 (centres undefined) | 44* | 5 | -6 | 66* | -12 | 71* | 103*
COc1cc(/C=C2\SC(N3CCC(C)CC3)=NC2=O)ccc1O | 34 | -1 | 0 | 61* | 17 | 19 | /
COc1ccccc1-c1nc(-c2cccc(C)c2)no1 | -284 | 1 | -3 | -212 | -1 | -178 | -258
CC(c1ccco1)N(C(=O)c1ccc(C#N)cc1)c1ccccn1 (centres undefined) | 15 | -2 | 5 | -10 | 3 | / | /
Cc1ccc(NC(=O)C(=O)c2c[nH]c3ccccc23)cc1 | -330 | 9 | -2 | -215 | 19 | -124 | -313
CCCc1nc2oc3c(NCCCN(C)C)ncnc3c2c2c1CCCC2 | -29 | 1 | 4 | 90* | -1 | 9 | /
Cc1ccc(C(=O)Nc2cccc(C(F)(F)F)c2)cc1NC(=O)c1ccno1 | 60* | -1 | -2 | 51* | 21 | 87* | 61*
O=C(Nc1cccc(Cl)c1)Nc1ccccc1C(=O)O | -273 | 1 | 0 | -115 | 1 | / | -333
COc1ccc(C(=O)Nc2ccc3ccccc3c2)cc1 | -361 | -6 | -11 | -167 | 1 | -100 | -449
CN(Cc1ccsc1)C(=O)Cn1cc(Br)ccc1=O | -29 | 3 | -1 | -37 | 1 | / | /
CCCNC(=O)C1CC(=O)N(c2ccc(OCc3ccc(F)cc3)cc2)C1 (centres undefined) | -33 | 3 | -3 | -152 | 8 | -75 | /
COc1ccc(C(CNC(=O)c2cc(C)on2)N(C)C)cc1 (centres undefined) | 11 | 3 | 2 | 18 | 19 | / | /
COc1ccc(-c2cn3ccc4ccccc4c3n2)cc1 | -334 | 0 | 0 | -196 | -12 | -93 | -227
COc1ccc(C2=NN3C(C2)c2ccccc2OC32C(=O)N(C)c3ccccc32)cc1 (centres undefined) | -306 | 4 | 0 | -182 | -11 | -139 | -247
CCOC(=O)c1[nH]c(C)c(C(=O)Nc2cc(OC)ccc2OC)c1C | 7 | 2 | 13 | 70* | -12 | 46 | /
CCc1ccc(-c2nc(CS(=O)CC(=O)NCc3ccco3)c(C)o2)cc1 (centres undefined) | 36* | -3 | -5 | 51* | -4 | 56* | 35*
CCn1cc(C(=O)O)c(=O)c2cnc(N3CCN(C(=S)Nc4ccc(F)cc4)CC3)nc21 | 8 | -2 | -2 | 7 | -2 | / | /
COc1ccc(C(=O)c2coc3ccc(OC(C)=O)cc23)cc1 | -279 | 3 | -6 | -124 | -30 | / | -312

Screens from PubChem BioAssay.
